Assay results as given in ChEMBL document CHEMBL4138186, “Synthesis and bio-evaluation of indole-chalcone based benzopyrans as promising antiligase and antiproliferative agents” (Eur J Med Chem, 2018).
The source made the active and inactive calls. No cut-off for these calls is given here.

Key:
[1] = target: DNA ligase 1 (Homo sapiens) (UniProt P18858); test: Inhibition of human Lig1 at 10 uM using double strand nicked DNA as substrate after 30 mins in presence of ATP by acrylamide-based fluorescence-assay
Method in brief: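 Cy3-labelled nicked duplex (52-mer annealed to 25- and 27-mers; 1 pmol) with purified hLigI (0.2 pmol) in 50 mM Tris-Cl pH 7.5, 10 mM MgCl2, 0.25 mg/mL BSA, 100 mM NaCl, 500 µM ATP. Compound at 10 μM; 30 min at 37 °C. Stopped with formamide/EDTA; ligated and unligated strands separated on 7 M urea/12% denaturing gel. Triplicate.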

[2] = system: MDA-MB-231; test: Antiproliferative activity against human MDA-MB-231 cells at 10 uM after 48 hrs by MTT assay; type: functional, cell-based
Method in brief: (§1)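 Cells seeded and allowed to adhere overnight, then given compound from 10 mM DMSO stock; DMSO alone as vehicle control. Grown 48 h, MTT (5 mg/ml) added for 3 h, formazan dissolved in DMSO, absorbance read at 590 nm. % inhibition = (A control − A treated)/A control × 100; three independent biological replicates. Single-point screen at 10 μM; IC50 from three independent experiments.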

[3] = system: DLD-1; test: Antiproliferative activity against human DLD1 cells at 10 uM after 48 hrs by MTT assay; type: functional, cell-based; method in brief: as §1
[4] = system: HeLa; test: Antiproliferative activity against human HeLa cells at 10 uM after 48 hrs by MTT assay; type: functional, cell-based; method in brief: as §1
[5] = system: 4T1 (Mus musculus); test: Antiproliferative activity against mouse 4T1 cells at 10 uM after 48 hrs by MTT assay
[6] = system: HepG2; test: Antiproliferative activity against human HepG2 cells at 10 uM after 48 hrs by MTT assay; type: functional, cell-based; method in brief: as §1
[7] = system: HEK293; test: Cytotoxicity against HEK293 cells after 48 hrs by MTT assay; type: cell-based; conditions: Homo sapiens, HEK293, 48 h
[8] = system: DLD-1; test: Induction of apoptosis in human DLD1 cells assessed as early apoptotic cells at 5 uM after 48 hrs by Annexin V-FITC/propidium iodide staining-based flow cytometric method relative to control; type: functional
Method in brief: (§2)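 DLD-1 cells exposed to 2.5, 5 and 10 μM for 48 h, harvested, washed in cold PBS and stained with Annexin V-FITC and PI in binding buffer at room temperature in the dark. Analysed by flow cytometry; early and late apoptotic fractions averaged from three independent experiments.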

[9] = system: DLD-1; test: Antiproliferative activity against human DLD1 cells after 48 hrs by MTT assay; type: functional, cell-based; conditions: DLD-1, 48 h; method in brief: as §1
[10] = system: DNA; test: Binding affinity to Escherichia coli pUC18 DNA assessed as protection against DNase1-mediated cleavage at 250 to 700 uM preincubated for 30 mins followed by DNase1 addition measured after 5 mins by 1% agarose gel based UV-transilluminator analysis; type: nucleic-acid assay
Method in brief: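 Linearized pUC18 plasmid DNA (100 ng) incubated with compound (250, 500, 700 μM) or controls (doxorubicin 100 μM; DAPI, methyl green, ampicillin 500 μM) for 30 min at 37 °C in ligation-like buffer. DNase I 0.0025 U added for 5 min at 37 °C, stopped with urea/EDTA buffer, resolved on 1% agarose and imaged under UV.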

[11] = system: MDA-MB-231; test: Antiproliferative activity against human MDA-MB-231 cells after 48 hrs by MTT assay; type: functional, cell-based; conditions: MDA-MB-231, 48 h; method in brief: as §1
[12] = system: DLD-1; test: Induction of apoptosis in human DLD1 cells after 48 hrs by Annexin V-FITC/propidium iodide staining-based flow cytometric method; type: functional, cell-based; method in brief: as §2
[13] = target: T1, DNA ligase 3 (Homo sapiens) (UniProt P49916); test: Inhibition of human Lig3beta at 10 uM using double strand nicked DNA as substrate at 3.125 to 50 uM after 30 mins in presence of ATP by acrylamide-based fluorescence-assay
T1 sequence (whole entry): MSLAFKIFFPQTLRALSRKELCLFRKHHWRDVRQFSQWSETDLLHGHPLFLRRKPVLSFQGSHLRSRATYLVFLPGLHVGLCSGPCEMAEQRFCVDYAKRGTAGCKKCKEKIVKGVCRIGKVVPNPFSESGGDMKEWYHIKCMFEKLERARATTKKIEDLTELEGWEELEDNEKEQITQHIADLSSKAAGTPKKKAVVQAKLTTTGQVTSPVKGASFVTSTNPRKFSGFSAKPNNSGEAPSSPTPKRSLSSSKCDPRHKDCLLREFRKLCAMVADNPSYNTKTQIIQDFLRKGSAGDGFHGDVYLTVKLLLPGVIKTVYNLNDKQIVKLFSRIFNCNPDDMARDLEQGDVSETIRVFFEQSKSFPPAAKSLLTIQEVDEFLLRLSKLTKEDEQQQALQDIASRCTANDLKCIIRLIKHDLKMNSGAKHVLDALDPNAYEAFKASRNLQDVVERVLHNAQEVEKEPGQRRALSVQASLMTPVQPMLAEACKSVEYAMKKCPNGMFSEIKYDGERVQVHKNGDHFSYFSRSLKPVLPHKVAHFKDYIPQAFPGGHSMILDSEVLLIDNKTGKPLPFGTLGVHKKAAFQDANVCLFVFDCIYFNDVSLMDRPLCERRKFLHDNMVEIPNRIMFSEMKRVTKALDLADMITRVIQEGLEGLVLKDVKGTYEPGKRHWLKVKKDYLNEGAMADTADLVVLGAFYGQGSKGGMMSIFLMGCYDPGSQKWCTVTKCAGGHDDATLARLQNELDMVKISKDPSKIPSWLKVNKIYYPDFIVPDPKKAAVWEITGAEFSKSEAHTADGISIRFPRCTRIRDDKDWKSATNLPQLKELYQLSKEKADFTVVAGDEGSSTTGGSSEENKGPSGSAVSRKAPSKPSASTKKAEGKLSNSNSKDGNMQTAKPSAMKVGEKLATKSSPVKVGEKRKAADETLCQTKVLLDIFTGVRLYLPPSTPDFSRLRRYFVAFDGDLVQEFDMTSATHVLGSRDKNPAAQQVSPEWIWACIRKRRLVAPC

[14] = system: DLD-1; test: Anti-migratory activity in human DLD1 cells at 2.5 to 5 uM after 12 to 48 hrs by wound healing assay; type: functional, cell-based
Method in brief: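 DLD-1 monolayer at 70-80% confluence scratched with a pipette tip, then exposed to 2.5 and 5 μM for 12, 24 and 48 h (methods state 12, 24, 36 h). Wound imaged by phase-contrast microscopy; % open area quantified at each time point. Mean of three independent experiments.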

[15] = system: DLD-1; test: Induction of apoptosis in human DLD1 cells assessed as late apoptotic cells at 5 uM after 48 hrs by Annexin V-FITC/propidium iodide staining-based flow cytometric method relative to control; type: functional; method in brief: as §2
[16] = system: HeLa; test: Antiproliferative activity against human HeLa cells after 48 hrs by MTT assay; type: functional, cell-based; method in brief: as §1
[17] = system: HepG2; test: Antiproliferative activity against human HepG2 cells after 48 hrs by MTT assay; type: functional, cell-based; conditions: HepG2, 48 h; method in brief: as §1
[18] = target: LIG4/XRCC4 (Homo sapiens) (UniProt P49917+Q13426); test: Inhibition of human DNA Lig4/[…] at 10 uM using double strand nicked DNA as substrate after 30 mins in presence of ATP by acrylamide-based fluorescence-assay; type: protein-complex assay
[19] = system: DLD-1; test: Induction of apoptosis in 3D-spheroids of human DLD1 cells assessed as increase in cell death after 72 hrs by FDA/propidium iodide dye based phase contrast microscopy; type: functional
Method in brief: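 DLD-1 spheroids formed by hanging drop (5×10^3 cells/10 μL RPMI, 3 days, 37 °C, 5% CO2), moved to 0.7% agarose-coated wells and grown 7 days. Treated 72 h at 25, 12.5 and 6.25. Stained with FDA 2 μg/ml and PI 20 μg/ml for 20 min in the dark; imaged by fluorescence microscopy.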

[20] = target: T2, DNA ligase (Enterobacteria phage T4) (UniProt P00970); test: Inhibition of T4 DNA ligase at 10 uM using double strand nicked DNA as substrate at 3.125 to 50 uM after 30 mins in presence of ATP by acrylamide-based fluorescence-assay; conditions: Tequatrovirus T4
T2 sequence (whole entry): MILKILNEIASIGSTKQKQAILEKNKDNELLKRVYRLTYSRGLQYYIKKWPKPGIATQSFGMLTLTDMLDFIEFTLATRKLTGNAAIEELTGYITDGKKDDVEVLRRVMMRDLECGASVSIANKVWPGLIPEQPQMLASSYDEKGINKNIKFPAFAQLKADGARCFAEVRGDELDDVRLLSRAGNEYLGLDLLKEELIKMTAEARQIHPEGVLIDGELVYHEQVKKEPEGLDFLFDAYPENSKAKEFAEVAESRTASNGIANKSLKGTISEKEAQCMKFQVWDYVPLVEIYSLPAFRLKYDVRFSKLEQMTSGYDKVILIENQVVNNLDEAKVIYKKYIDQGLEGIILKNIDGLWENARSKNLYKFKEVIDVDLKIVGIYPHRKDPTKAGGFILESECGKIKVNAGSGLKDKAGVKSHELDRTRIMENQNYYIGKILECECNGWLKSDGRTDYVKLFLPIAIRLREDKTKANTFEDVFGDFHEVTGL

[21] = Antiproliferative activity against mouse 4T1 cells after 48 hrs by MTT assay
[22] = system: DLD-1; test: Induction of apoptosis in human DLD1 cells assessed as late apoptotic cells at 10 uM after 48 hrs by Annexin V-FITC/propidium iodide staining-based flow cytometric method relative to control; type: functional; method in brief: as §2
[23] = system: DLD-1; test: Inhibition of colony formation of human DLD1 cells by crystal violet staining based assay; type: functional, cell-based
Method in brief: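 400 DLD-1 cells per well grown overnight in RPMI/10% FBS, then exposed to 1.25, 2.5 and 5 μM for 24 or 48 h. Medium replaced and colonies grown a further 10 days, medium changed every third day. Fixed and stained with 0.5% crystal violet/6% glutaraldehyde for 30 min at room temperature, then imaged.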

[24] = target: DNA ligase 1 (Homo sapiens) (UniProt P18858); test: Competitive inhibition of human Lig1 using non-ligatable double stranded nicked DNA as substrate after 2 hrs in presence of ATP by EMSA
Method in brief: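 Purified hLigI (10 pmol) with compound (31.25–500 μM) and 2 pmol 5'-FAM-labelled non-ligatable nicked duplex (dideoxy 3' end). Buffer: 50 mM Tris-Cl pH 7.5, 10 mM MgCl2, 0.25 mg/ml BSA, 100 mM NaCl, plus ATP. Incubated 2 h on ice, then 6.5% native PAGE. Three independent experiments.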

[25] = system: DLD-1; test: Induction of apoptosis in human DLD1 cells assessed as early apoptotic cells at 10 uM after 48 hrs by Annexin V-FITC/propidium iodide staining-based flow cytometric method relative to control; type: functional; method in brief: as §2

Chain of DNA ligase 1 (Homo sapiens) (P18858 whole entry): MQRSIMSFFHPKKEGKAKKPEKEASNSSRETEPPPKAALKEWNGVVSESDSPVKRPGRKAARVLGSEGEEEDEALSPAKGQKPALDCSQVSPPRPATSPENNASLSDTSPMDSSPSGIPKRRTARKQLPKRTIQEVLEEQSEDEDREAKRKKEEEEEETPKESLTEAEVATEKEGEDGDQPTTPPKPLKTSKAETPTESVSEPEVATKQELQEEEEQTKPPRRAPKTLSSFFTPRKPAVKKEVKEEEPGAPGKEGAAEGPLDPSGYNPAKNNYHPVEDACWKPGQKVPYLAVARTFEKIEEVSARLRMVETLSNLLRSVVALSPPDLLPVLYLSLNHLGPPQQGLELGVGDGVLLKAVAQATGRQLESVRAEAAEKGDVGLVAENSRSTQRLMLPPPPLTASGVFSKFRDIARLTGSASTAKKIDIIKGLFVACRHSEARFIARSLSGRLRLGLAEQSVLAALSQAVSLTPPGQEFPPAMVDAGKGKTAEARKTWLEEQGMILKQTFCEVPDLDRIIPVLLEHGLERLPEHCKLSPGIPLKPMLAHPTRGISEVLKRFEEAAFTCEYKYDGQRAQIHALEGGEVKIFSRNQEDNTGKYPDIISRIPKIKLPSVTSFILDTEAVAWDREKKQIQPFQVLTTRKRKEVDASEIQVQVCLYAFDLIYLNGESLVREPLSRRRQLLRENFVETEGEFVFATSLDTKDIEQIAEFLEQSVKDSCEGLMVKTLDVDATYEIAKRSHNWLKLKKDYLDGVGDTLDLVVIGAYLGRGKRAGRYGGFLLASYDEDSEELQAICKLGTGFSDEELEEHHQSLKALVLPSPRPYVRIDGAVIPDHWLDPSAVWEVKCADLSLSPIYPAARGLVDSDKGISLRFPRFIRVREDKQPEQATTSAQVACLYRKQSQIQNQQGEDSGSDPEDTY

COc1ccc(C(=O)/C=C/c2cc3c(c(C(C)(C)C)c2)OC(N)=C(C#N)C3c2c(C)[nH]c3ccccc23)cc1 (stereo unspecified)
inhibition [1]: < 20%

COc1ccc(C(=O)/C=C/c2cc3c(c(C(C)(C)C)c2)OC(N)=C(C#N)C3c2c(C)[nH]c3ccc(Cl)cc23)cc1 (stereo unspecified)
inhibition [1]: > 50%

COc1ccc2[nH]c(C)c(C3C(C#N)=C(N)Oc4c3cc(/C=C/C(=O)c3ccc(C)cc3)cc4C(C)(C)C)c2c1 (stereo unspecified)
inhibition [1]: > 45%

Cc1ccc(C(=O)/C=C/c2cc3c(c(C(C)(C)C)c2)OC(N)=C(C#N)C3c2c(C)[nH]c3ccccc23)cc1 (stereo unspecified)
inhibition [1]: < 20%

Cc1ccc(C(=O)/C=C/c2cc3c(c(C(C)(C)C)c2)OC(N)=C(C#N)C3c2c(C)[nH]c3ccc(Cl)cc23)cc1 (stereo unspecified)
inhibition [1]: > 50%

Cc1[nH]c2ccccc2c1C1C(C#N)=C(N)Oc2c(C(C)C)cc(/C=C/C(=O)c3cccs3)cc21 (stereo unspecified)
Activity [2]: Active | inhibition [1]: < 20% | Activity [3]: Active | Activity [4]: Active | Activity [5]: Active | Activity [6]: Active

Cc1[nH]c2ccccc2c1C1C(C#N)=C(N)Oc2c1cc(/C=C/C(=O)c1cccs1)cc2C(C)(C)C (stereo unspecified)
IC50 [7]: 12.4 µM | Activity [2]: Active | Activity [8]: 17.38% | IC50 [9]: 4.66 µM | Activity [10]: inactive | inhibition [1]: 69.4% | Activity [3]: Active | IC50 [11]: 6.09 µM | Activity [12]: Dose-dependent effect | inhibition [13]: inactive | Activity [14]: Active | Activity [4]: Active | Activity [15]: 14.85% | IC50 [16]: 6.4 µM | IC50 [17]: 6.46 µM | inhibition [18]: Dose-dependent effect | Activity [19]: Active | inhibition [20]: inactive | IC50 [21]: 5.76 µM | Activity [5]: Active | Activity [22]: 50.96% | inhibition [23]: Dose-dependent effect | inhibition [24]: Dose-dependent effect | Activity [6]: Active | Activity [25]: 26.53%
